Experimental data: ChEMBL document CHEMBL1949631, “Novel 3-phenylpiperidine-4-carboxamides as highly potent and orally long-acting neurokinin-1 receptor antagonists with reduced CYP3A induction” (Bioorg Med Chem, 2012)

Tests used:
Substance-P receptor = Substance-P receptor (Homo sapiens, UniProt P25103); assay: Displacement of [125I]BH-SP from tachykinin NK1 receptor in human IM9 cells after 30 mins by scintillation counting; format: cell-based, IM-9
Procedure, shortened: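 Receptor membranes from human IM-9 lymphoblasts (grown 3 days, homogenised, spun 40,000 g) in 50 mM Tris-HCl pH 7.4 with 0.02% BSA, protease inhibitors and 3 mM MnCl2. Incubated with [125I]BH-SP (final 130 pM) for 30 min at room temperature in 0.2 mL. Nonspecific binding defined with 2×10^-6 M SP. Read by rapid GF/C filtration (PEI-soaked filters), three washes, scintillation counting.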

Cavia porcellus [1] = assay: Inhibition of GR73632-induced increase in locomotor activity in Hartley guinea pig at 0.3 mg/kg, iv after 5 mins relative to control; format: functional
Procedure, shortened: (§1)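 Male Hartley guinea pigs, 6–8 per group. Compound or vehicle in DMA-PEG400 (1:1, v/v), 0.5 mL/kg, given intravenously just before intracerebroventricular infusion of the NK1 agonist […]. %inh. is taken from activity counts relative to vehicle-treated and sham-infused groups. Values are averages of 5–10 independent experiments.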

[2] = (§2) Metabolic stability in human liver microsomes assessed as parent compound remaining at 1 uM after 15 to 30 mins by HPLC analysis; format: ADME, Microsome; conditions: liver microsomes, read-out: Stability
Procedure, shortened: (§3)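 Compound at 1 μM incubated with human liver microsomes for 15 and 30 min under standard conditions. Remaining parent compound quantified by HPLC and expressed as μL/mg/min.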

Liver microsomes = assay: as §2; format: ADME, Microsome; conditions: microsomes, 1 µM; procedure, shortened: as §3
Cavia porcellus [3] = assay: Inhibition of GR73632-induced increase in locomotor activity in Hartley guinea pig at 0.1 mg/kg, iv after 5 mins relative to control; format: functional; procedure, shortened: as §1
[4] = Oral bioavailability in monkey at 1 mg/kg; format: ADME, organism-based, Macaca mulatta; conditions: rhesus monkey, in vivo
Procedure, shortened: (§4)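 Single oral dose of 1 mg/kg. Blood concentration–time curve used to derive AUC, mean residence time and bioavailability.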

[5] = AUC (0 to 24 hrs) in monkey at 1 mg/kg, po; format: ADME, organism-based, Macaca mulatta; design: time < 24 hr, dose 1 mg/kg, route oral; conditions: rhesus monkey, plasma; procedure, shortened: as §4
[6] = Metabolic stability in rat microsomes; format: ADME, Microsome
[7] = AUC (0 to 24 hrs) in dog at 1 mg/kg, po; format: ADME, organism-based, Canis lupus familiaris; design: time < 24 hr, dose 1 mg/kg, route oral; conditions: plasma; procedure, shortened: as §4
[8] = Oral bioavailability in rat at 1 mg/kg; format: ADME, organism-based; conditions: in vivo; procedure, shortened: as §4
[9] = Metabolic stability in guinea pig microsomes; format: ADME, Cavia porcellus, Microsome
Cavia porcellus [10] = assay: Inhibition of GR73632-induced increase in locomotor activity in po dosed Hartley guinea pig after 1 hr; format: functional; conditions: read-out: ID50 (the source's name)
Procedure, shortened: (§5)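 Male Hartley guinea pigs, 6–8 per group, dosed orally with compound suspended in 0.5% methylcellulose (2 mL/kg), or vehicle, 0.75 h (1 h line) or 23.75 h (24 h line) before intracerebroventricular […] infusion. %inh. comes from locomotor counts corrected for the sham-infused group against the vehicle control. ID50 and 95% CI come from linear regression of the dose–response.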

[11] = Oral bioavailability in guinea pig at 1 mg/kg; format: ADME, organism-based, Cavia porcellus; conditions: in vivo; procedure, shortened: as §4
[12] = Metabolic stability in monkey microsomes; format: ADME, Macaca mulatta, Microsome; conditions: rhesus monkey
[13] = Mean residence time in guinea pig at 1 mg/kg, po; format: ADME, organism-based, Cavia porcellus; design: dose 1 mg/kg, route oral; conditions: in vivo; procedure, shortened: as §4
[14] = Oral bioavailability in dog at 1 mg/kg; format: ADME, organism-based, Canis lupus familiaris; conditions: in vivo; procedure, shortened: as §4
[15] = Metabolic stability in dog microsomes; format: ADME, Canis lupus familiaris, Microsome
Cavia porcellus [16] = assay: Inhibition of GR73632-induced increase in locomotor activity in po dosed Hartley guinea pig after 24 hrs; format: functional; conditions: read-out: ID50 (the source's name); procedure, shortened: as §5
[17] = Mean residence time in dog at 1 mg/kg, po; format: ADME, organism-based, Canis lupus familiaris; design: dose 1 mg/kg, route oral; conditions: in vivo; procedure, shortened: as §4
[18] = Mean residence time in rat at 1 mg/kg, po; format: ADME, organism-based; design: dose 1 mg/kg, route oral; conditions: in vivo; procedure, shortened: as §4
[19] = target: T1, Nuclear receptor subfamily 1 group I member 2 (Homo sapiens, UniProt O75469); assay: Induction of human PXR-mediated CYP3A activity at 10 uM
T1 sequence (O75469 whole entry): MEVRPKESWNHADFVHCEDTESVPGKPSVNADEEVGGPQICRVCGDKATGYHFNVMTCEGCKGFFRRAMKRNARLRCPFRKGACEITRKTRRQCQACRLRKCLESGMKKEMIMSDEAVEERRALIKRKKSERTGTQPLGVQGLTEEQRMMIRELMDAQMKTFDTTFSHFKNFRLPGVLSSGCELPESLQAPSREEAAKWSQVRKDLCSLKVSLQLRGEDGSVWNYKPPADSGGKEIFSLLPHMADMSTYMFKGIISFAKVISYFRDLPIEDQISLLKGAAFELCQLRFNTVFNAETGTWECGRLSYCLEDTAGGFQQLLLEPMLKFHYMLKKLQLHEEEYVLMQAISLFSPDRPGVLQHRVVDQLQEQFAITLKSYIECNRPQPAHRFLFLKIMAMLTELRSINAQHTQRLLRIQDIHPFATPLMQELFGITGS

[20] = AUC (0 to 24 hrs) in guinea pig at 1 mg/kg, po; format: ADME, organism-based, Cavia porcellus; design: time < 24 hr, dose 1 mg/kg, route oral; conditions: plasma; procedure, shortened: as §4
[21] = Mean residence time in monkey at 1 mg/kg, po; format: ADME, organism-based, Macaca mulatta; design: dose 1 mg/kg, route oral; conditions: rhesus monkey, in vivo; procedure, shortened: as §4
[22] = AUC (0 to 24 hrs) in rat at 1 mg/kg, po; format: ADME, organism-based; design: time < 24 hr, dose 1 mg/kg, route oral; conditions: plasma; procedure, shortened: as §4

Substance-P receptor, sequence (P25103 whole entry): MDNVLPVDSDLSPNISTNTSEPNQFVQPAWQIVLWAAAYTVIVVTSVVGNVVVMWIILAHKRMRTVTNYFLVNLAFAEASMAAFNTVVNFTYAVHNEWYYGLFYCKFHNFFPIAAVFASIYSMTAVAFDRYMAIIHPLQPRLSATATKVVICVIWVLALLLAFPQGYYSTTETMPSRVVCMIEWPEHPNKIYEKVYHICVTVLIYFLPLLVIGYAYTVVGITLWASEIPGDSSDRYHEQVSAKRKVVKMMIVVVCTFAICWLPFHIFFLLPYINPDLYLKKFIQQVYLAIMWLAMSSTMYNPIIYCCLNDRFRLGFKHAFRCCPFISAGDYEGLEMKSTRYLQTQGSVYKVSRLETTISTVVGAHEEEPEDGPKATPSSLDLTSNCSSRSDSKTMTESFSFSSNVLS

Row | SMILES | IC50 (Substance-P receptor) [nM] | inhibition in vivo at 0.3 mg/kg (Cavia porcellus [1]) [%] | microsomal CLint at 1 µM [2] [µL/min/mg] | also measured
1 | CC(=O)NCC(=O)N1CC[C@H](C(=O)N(C)Cc2cc(C(F)(F)F)cc(C(F)(F)F)c2)[C@@H](c2ccc(F)cc2C)C1 (racemic) | 0.043 | 48.9 | 59 | 
2 | CC(=O)N1CCC(C(=O)N2CC[C@H](C(=O)N(C)Cc3cc(C(F)(F)F)cc(C(F)(F)F)c3)[C@@H](c3ccc(C)cc3)C2)CC1 (racemic) | 0.18 |  |  | 
3 | Cc1cc(F)ccc1[C@@H]1CN(C(=O)C(N)=O)CC[C@H]1C(=O)N(C)Cc1cc(C(F)(F)F)cc(C(F)(F)F)c1 | > 100 |  |  | 
4 | Cc1cc(F)ccc1[C@H]1CN(C(=O)C(N)=O)CC[C@@H]1C(=O)N(C)Cc1cc(C(F)(F)F)cc(C(F)(F)F)c1 (racemic) | 0.052 | 86.7 |  | Stability (Liver microsomes): 40 µL/min/mg
5 | CC(=O)N1CCC(C(=O)N2CC[C@H](C(=O)N(C)Cc3cc(C(F)(F)F)cc(C(F)(F)F)c3)[C@@H](c3ccccc3C)C2)CC1 (racemic) | 0.032 | 60.1 |  | 
6 | CC(=O)N1CCC(C(=O)N2CC[C@@H](C(=O)NCc3cc(C(F)(F)F)cc(C(F)(F)F)c3)[C@H](c3ccccc3)C2)CC1 (racemic) | 2.7 |  |  | 
7 | Cc1cc(F)ccc1[C@H]1CN(C(=O)C(=O)NO)CC[C@@H]1C(=O)N(C)Cc1cc(C(F)(F)F)cc(C(F)(F)F)c1 (racemic) | 0.046 |  | 2 | inhibition in vivo at 0.1 mg/kg (Cavia porcellus [3]): -15.5%
8 | CN(Cc1cc(C(F)(F)F)cc(C(F)(F)F)c1)C(=O)[C@H]1CCNC[C@H]1c1ccccc1 (relative stereo) | 5.6 |  |  | 
9 | CONC(=O)N1CC[C@H](C(=O)N(C)Cc2cc(C(F)(F)F)cc(C(F)(F)F)c2)[C@@H](c2ccc(F)cc2C)C1 (racemic) | 0.073 |  |  | inhibition in vivo at 0.1 mg/kg (Cavia porcellus [3]): -23.9%
10 | Cc1cc(F)ccc1[C@H]1CN(C(N)=O)CC[C@@H]1C(=O)N(C)Cc1cc(C(F)(F)F)cc(C(F)(F)F)c1 (racemic) | 0.035 | 80.3 | 112 | 
11 | CNC(=O)N1CC[C@H](C(=O)N(C)Cc2cc(C(F)(F)F)cc(C(F)(F)F)c2)[C@@H](c2ccc(F)cc2C)C1 (racemic) | 0.048 | 80 | 199 | 
12 | CC(=O)N1CCC(C(=O)N2CCC(C(=O)N(C)Cc3cc(C(F)(F)F)cc(C(F)(F)F)c3)=C(c3ccccc3)C2)CC1 | 0.17 |  |  | 
13 | CC(=O)N1CCC(C(=O)N2CC[C@H](C(=O)N(C)Cc3cc(C(F)(F)F)cc(C(F)(F)F)c3)[C@@H](c3cccc(C)c3)C2)CC1 (racemic) | 0.14 |  |  | 
14 | CC(=O)N1CCC(C(=O)N2CC[C@H](C(=O)N(C)Cc3cc(C(F)(F)F)cc(C(F)(F)F)c3)[C@@H](c3ccccc3C(C)C)C2)CC1 (racemic) | 0.21 |  |  | 
15 | Cc1cc(F)ccc1[C@H]1CN(C(=O)C(N)=O)CC[C@@H]1C(=O)N(C)[C@@H](C)c1cc(C(F)(F)F)cc(C(F)(F)F)c1 |  |  | 2 | bioavailability [4]: 38%; AUC(0-t) at 24 h [5]: 1040 ng·h/mL; Stability [6]: 13 µL/min/mg; AUC(0-t) at 24 h [7]: 2150 ng·h/mL; bioavailability [8]: 29%; Stability [9]: 3 µL/min/mg; ED50 (Cavia porcellus [10]): 0.1 mg/kg; bioavailability [11]: 83%; Stability [12]: 14 µL/min/mg; MRT [13]: 7.5 h; bioavailability [14]: 40%; Stability [15]: 0 µL/min/mg; ED50 (Cavia porcellus [16]): 0.57 mg/kg; MRT [17]: 6.5 h; MRT [18]: 4.5 h; Activity [19]: 3%; inhibition in vivo at 0.1 mg/kg (Cavia porcellus [3]): 78.9%; AUC(0-t) at 24 h [20]: 1080 ng·h/mL; MRT [21]: 6.4 h; AUC(0-t) at 24 h [22]: 521 ng·h/mL
16 | CC(=O)N1CCC(C(=O)N2CC[C@H](C(=O)N(C)Cc3cc(C(F)(F)F)cc(C(F)(F)F)c3)[C@@H](c3ccc(F)cc3C)C2)CC1 (racemic) | 0.047 | 105 | 111 | Activity [19]: 2%
17 | Cc1cc(F)ccc1[C@H]1CN(C(=O)C(N)=O)CC[C@@H]1C(=O)N(C)Cc1cc(C(F)(F)F)cc(C(F)(F)F)c1 | 0.02 |  | 30 | ED50 (Cavia porcellus [10]): 0.14 mg/kg; ED50 (Cavia porcellus [16]): 0.72 mg/kg; inhibition in vivo at 0.1 mg/kg (Cavia porcellus [3]): 88.8%
18 | CC(=O)NCC(=O)N1CC[C@@H](C(=O)N(C)Cc2cc(C(F)(F)F)cc(C(F)(F)F)c2)[C@H](c2ccccc2)C1 (racemic) | 12 |  |  | 
19 | CC(=O)N1CCC(C(=O)N2CC[C@H](C(=O)N(C)Cc3cc(C(F)(F)F)cc(C(F)(F)F)c3)[C@@H](c3ccc(F)cc3)C2)CC1 (racemic) | 0.052 | 41.4 |  | 
20 | Cc1cc(F)ccc1[C@H]1CN(C(=O)C(N)=O)CC[C@@H]1C(=O)N(C)[C@H](C)c1cc(C(F)(F)F)cc(C(F)(F)F)c1 | 0.2 |  | 57 | inhibition in vivo at 0.1 mg/kg (Cavia porcellus [3]): 43.1%
21 | CC(=O)N1CCC(C(=O)N2CC[C@@H](C(=O)N(C)Cc3cc(C(F)(F)F)cc(C(F)(F)F)c3)[C@H](c3ccccc3)C2)CC1 (racemic) |  | 72.1 |  | 
22 | CC(=O)N1CC[C@H](C(=O)N(C)Cc2cc(C(F)(F)F)cc(C(F)(F)F)c2)[C@H](c2ccccc2)C1 (racemic) | 3.2 |  |  | 
23 | CCc1ccccc1[C@H]1CN(C(=O)C2CCN(C(C)=O)CC2)CC[C@@H]1C(=O)N(C)Cc1cc(C(F)(F)F)cc(C(F)(F)F)c1 (racemic) | 0.064 |  |  | 
24 | CN(Cc1cc(C(F)(F)F)cc(C(F)(F)F)c1)C(=O)[C@@H]1CCNC[C@H]1c1ccccc1 (racemic) | 2.6 |  |  | 
25 | CNC(=O)C(=O)N1CC[C@H](C(=O)N(C)Cc2cc(C(F)(F)F)cc(C(F)(F)F)c2)[C@@H](c2ccc(F)cc2C)C1 (racemic) | 0.11 | 51.5 | 115 | 
26 | CC(=O)N1CC[C@@H](C(=O)N(C)Cc2cc(C(F)(F)F)cc(C(F)(F)F)c2)[C@H](c2ccccc2)C1 (racemic) | 2.6 |  |  | 
